According to ChEMBL document CHEMBL1914298, “Synthesis and inhibition study of monoamine oxidase, indoleamine 2,3-dioxygenase and tryptophan 2,3-dioxygenase by 3,8-substituted 5H-indeno[1,2-c]pyridazin-5-one derivatives” (Eur J Med Chem, 2011):
The source made the active and inactive calls. The rule behind the calls is not given here.

Experiments:
[1] = target: T1, Amine oxidase [flavin-containing] A (Homo sapiens, UniProt P21397); experiment: (§1) Inhibition of human recombinant MAOA expressed in baculovirus-infected BTI insect cells at 10 uM after 1 hr by MAO-GLO two-step bioluminescence assay; conditions: 1 h, 10 µM
T1 sequence (P21397 whole entry): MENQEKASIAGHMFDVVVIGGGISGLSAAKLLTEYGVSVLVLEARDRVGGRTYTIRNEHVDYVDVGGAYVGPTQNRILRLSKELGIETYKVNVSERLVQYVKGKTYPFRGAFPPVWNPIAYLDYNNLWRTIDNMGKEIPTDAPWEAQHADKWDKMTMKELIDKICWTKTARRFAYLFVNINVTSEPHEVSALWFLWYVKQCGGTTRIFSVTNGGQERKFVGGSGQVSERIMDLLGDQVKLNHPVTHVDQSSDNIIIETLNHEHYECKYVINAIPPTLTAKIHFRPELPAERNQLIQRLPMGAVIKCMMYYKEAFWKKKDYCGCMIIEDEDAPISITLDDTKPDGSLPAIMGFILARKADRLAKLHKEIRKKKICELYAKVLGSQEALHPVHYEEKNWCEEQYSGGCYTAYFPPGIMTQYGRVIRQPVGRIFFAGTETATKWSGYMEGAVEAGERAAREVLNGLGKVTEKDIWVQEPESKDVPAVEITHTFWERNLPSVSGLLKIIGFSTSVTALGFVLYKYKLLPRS
Outline: (§2)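 Recombinant human MAO-A or MAO-B from baculovirus-infected BTI insect cells; test compound at […], in triplicate in vitro; activity measured by luminescent method (Valley et al.); percent inhibition given as mean ± SD, n = 3.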

[2] = target: T2, MAO-B (amine oxidase [flavin-containing] B) (Homo sapiens, UniProt P27338); experiment: Inhibition of human recombinant MAOB expressed in baculovirus-infected BTI insect cells at 10 uM after 1 hr by MAO-GLO two-step bioluminescence assay; outline: as §2
T2 sequence (P27338 whole entry): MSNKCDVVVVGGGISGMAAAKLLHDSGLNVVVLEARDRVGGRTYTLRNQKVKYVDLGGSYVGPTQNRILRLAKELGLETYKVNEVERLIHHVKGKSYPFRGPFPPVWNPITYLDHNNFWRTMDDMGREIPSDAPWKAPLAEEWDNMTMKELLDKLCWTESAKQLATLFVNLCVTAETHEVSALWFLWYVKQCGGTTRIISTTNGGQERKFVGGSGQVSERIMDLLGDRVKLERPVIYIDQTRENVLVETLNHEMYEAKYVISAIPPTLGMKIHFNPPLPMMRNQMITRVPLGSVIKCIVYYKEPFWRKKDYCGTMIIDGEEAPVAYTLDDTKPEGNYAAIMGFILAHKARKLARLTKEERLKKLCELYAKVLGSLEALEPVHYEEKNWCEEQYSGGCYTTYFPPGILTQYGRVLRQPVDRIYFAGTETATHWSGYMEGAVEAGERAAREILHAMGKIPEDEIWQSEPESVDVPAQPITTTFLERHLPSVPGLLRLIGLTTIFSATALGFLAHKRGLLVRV

[3] = target: Indoleamine 2,3-dioxygenase 1 (Homo sapiens) (UniProt P14902); experiment: Inhibition of human IDO using L-tryptophan as substrate at 25 uM by colorimetric method
Chain of Indoleamine 2,3-dioxygenase 1 (Homo sapiens) (P14902 whole entry, looked up): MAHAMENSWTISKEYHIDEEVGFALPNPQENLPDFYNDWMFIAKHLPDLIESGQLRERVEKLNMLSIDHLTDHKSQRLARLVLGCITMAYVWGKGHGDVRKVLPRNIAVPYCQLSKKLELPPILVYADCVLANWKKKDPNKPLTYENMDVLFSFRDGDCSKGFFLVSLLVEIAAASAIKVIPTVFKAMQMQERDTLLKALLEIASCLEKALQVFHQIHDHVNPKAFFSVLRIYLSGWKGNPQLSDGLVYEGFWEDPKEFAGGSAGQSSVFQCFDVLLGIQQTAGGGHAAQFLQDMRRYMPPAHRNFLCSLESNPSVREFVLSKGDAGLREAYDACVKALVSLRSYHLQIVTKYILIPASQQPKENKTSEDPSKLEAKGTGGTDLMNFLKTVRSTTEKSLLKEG
Outline: (§3)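 Human IDO activity read colourimetrically, rmTDO activity read fluorometrically; compounds tested in vitro at […]; percent inhibition as mean ± SD, n = 3.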

[4] = target: T3, Tryptophan 2,3-dioxygenase (Ralstonia metallidurans (strain CH34 / ATCC 43123 / DSM 2839)) (UniProt Q1LK00); experiment: Inhibition of Ralstonia metallidurans TDO using L-tryptophan as substrate at 25 uM by fluorimetric method; conditions: Cupriavidus metallidurans; outline: as §3
T3 sequence (whole entry): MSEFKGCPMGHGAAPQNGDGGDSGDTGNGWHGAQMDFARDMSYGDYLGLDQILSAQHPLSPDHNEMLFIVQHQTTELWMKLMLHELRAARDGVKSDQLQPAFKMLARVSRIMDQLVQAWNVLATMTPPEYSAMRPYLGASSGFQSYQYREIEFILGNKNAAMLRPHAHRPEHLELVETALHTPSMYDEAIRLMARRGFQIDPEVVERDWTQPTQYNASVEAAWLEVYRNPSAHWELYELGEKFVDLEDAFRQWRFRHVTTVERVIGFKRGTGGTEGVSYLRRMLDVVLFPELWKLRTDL

[5] = target: T4, MAO-A (amine oxidase [flavin-containing] A) (Homo sapiens, UniProt P21397); experiment: as §1; outline: as §2
T4 sequence (P21397 whole entry): T1 sequence (P21397 whole entry)

[6] = target: T5, Amine oxidase [flavin-containing] B (Homo sapiens, UniProt P27338); experiment: Inhibition of human recombinant MAOB expressed in baculovirus-infected BTI insect cells after 1 hr by Cheng-Prusoff equation analysis
T5 sequence (P27338 whole entry): T2 sequence (P27338 whole entry)

[7] = target: T5, Amine oxidase [flavin-containing] B; experiment: Inhibition of human recombinant MAOB expressed in baculovirus-infected BTI insect cells by Lineweaver-Burk plot analysis

Structure (SMILES): Cc1cc2c(nn1)-c1cc(OCCCC(F)(F)F)ccc1C2=O
- inhibition (INH) [1]: Not Active
- inhibition at 1 h, 10 µM [2]: 92%
- inhibition [3]: 19%
- inhibition [4]: 31%

Structure (SMILES): COc1ccc2c(c1)-c1nnc(-c3cccc(C(F)(F)F)c3)cc1C2=O
- inhibition (INH) [1]: Not Active
- inhibition at 1 h, 10 µM [2]: 36%
- inhibition [3]: inactive
- inhibition [4]: 18%

Structure (SMILES): O=C1c2ccc(OCCCC(F)(F)F)cc2-c2nnc(-c3cccc(C(F)(F)F)c3)cc21
- inhibition (INH) [1]: Not Active
- inhibition at 1 h, 10 µM [2]: 57%
- inhibition [3]: inactive
- inhibition [4]: 20%

Structure (SMILES): Cc1cccc(COc2ccc3c(c2)-c2nnc(C)cc2C3=O)c1
- inhibition at 1 h, 10 µM [5]: 17%
- inhibition at 1 h, 10 µM [2]: 90%
- inhibition [3]: 14%
- inhibition [4]: 66%
- Ki [6]: 0.48 µM

Structure (SMILES): O=C1c2ccc(OCc3ccccc3)cc2-c2nnc(-c3cccc(C(F)(F)F)c3)cc21
- inhibition at 1 h, 10 µM [5]: 10%
- inhibition at 1 h, 10 µM [2]: 7%
- inhibition [3]: 17%
- inhibition [4]: inactive

Structure (SMILES): Cc1cc2c(nn1)-c1cc(OCc3cccc(Cl)c3)ccc1C2=O
- inhibition at 1 h, 10 µM [5]: 15%
- inhibition at 1 h, 10 µM [2]: 93%
- inhibition [3]: 25%
- inhibition [4]: 19%
- Ki [7]: 0.11 µM
- Ki [6]: 0.16 µM
